Assay results from PubChem BioAssay AID2646 (Broad Institute, 2010).
Active and inactive are the calls of the source.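 How the source made its calls: active means mean cAMP rise at 10 µM above half of the positive control's rise; inactive means the rest.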

Tested on: human washed platelets, cAMP competitive ELISA, 5 min
Assay: platelet cAMP elevation by single compound, confirmation, counter-screen for platelet activation inhibitor project, cell-based, competitive ELISA, PGE1 reference (AID 2646)
Details: at 10 µM; stronger effect = higher value
Procedure, shortened: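 Signal: competitive cAMP ELISA of platelet lysates, optical density; Material: washed human donor platelets; Replication: duplicate samples per compound; Buffer or medium: Acidic Triton X-100 lysis buffer; Controls: PGE1 1 µM high, DMSO 0.3% neutral; Schedule: 5 min treatment.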

CCCC(=O)Nc1cccc(NC(=O)c2ccccc2Br)c1
cAMP elevation, % of PGE1: 43.9% (inactive)
